The results in this text go back to ChEMBL document CHEMBL1143614, “Structure-activity relationships of the unique and potent agouti-related protein (AGRP)-melanocortin chimeric Tyr-c[beta-Asp-His-DPhe-Arg-Trp-Asn-Ala-Phe-Dpr]-Tyr-NH2 peptide template” (J Med Chem, 2005).

The target in assay [1] is Melanocortin receptor 3 (Mus musculus) (UniProt P33033). Kind of assay: Antagonist activity for mouse Melanocortin-3 receptor. The assay is classed as functional.
Assay [2] concerns the target Melanocortin receptor 4 (Mus musculus) (UniProt P56450). Kind of assay: Partial agonist concentration for mouse Melanocortin-4 receptor. The format is functional.
In assay [3] the target is Melanocortin receptor 3 (Mus musculus) (UniProt P33033). Kind of assay: Partial agonist activity towards mouse Melanocortin-3 receptor. The format is functional. In short, it runs like this: (§1)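 HEK-293 cells stably expressing mouse melanocortin receptors (G418-selected) were transiently transfected with a CRE/β-galactosidase reporter. 48 h after transfection, cells were stimulated for 6 h with peptide (10^-4 to 10^-12 M) or forskolin (10^-4 M) in DMEM with 0.1 mg/mL BSA and 0.1 mM IBMX. Lysates were incubated with ONPG at 37° and read at OD405. Signals were normalized to relative protein (OD595) and to forskolin response. EC50 came from nonlinear least-squares fits of duplicate experiments in quadruplet or more.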

Assay [4] shares this target. The assay is described as follows: Relative percent of stimulatory activity for mouse Melanocortin-3 receptor at 100 uM. In short, it runs like this: as §1
For assay [5] the target is unchanged. The assay is described as follows: Agonist activity for mouse Melanocortin-3 receptor. The assay is classed as functional. The gist of the method: as §1
Assay [6] deals with Melanocortin receptor 4 (Mus musculus) (UniProt P56450). The assay is described as follows: Partial agonist activity towards mouse Melanocortin-4 receptor. The format is functional. The gist of the method:
as §1

Assay [7] has the same target.

Where a SMILES comes first, the peptide text is derived from it. Bridges are numbered along the chain shown (N, C = ends).

Melanocortin receptor 3 (Mus musculus), sequence (P33033 whole entry): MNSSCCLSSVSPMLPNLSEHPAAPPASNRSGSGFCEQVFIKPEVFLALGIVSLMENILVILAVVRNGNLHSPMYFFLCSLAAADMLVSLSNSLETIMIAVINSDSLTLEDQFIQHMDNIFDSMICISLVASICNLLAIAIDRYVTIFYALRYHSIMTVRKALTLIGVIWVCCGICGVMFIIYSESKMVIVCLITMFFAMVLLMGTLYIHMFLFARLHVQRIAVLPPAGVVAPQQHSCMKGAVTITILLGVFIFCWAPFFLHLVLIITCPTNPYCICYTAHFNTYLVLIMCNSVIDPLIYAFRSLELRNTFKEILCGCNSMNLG
Melanocortin receptor 4 (Mus musculus), sequence (P56450 whole entry): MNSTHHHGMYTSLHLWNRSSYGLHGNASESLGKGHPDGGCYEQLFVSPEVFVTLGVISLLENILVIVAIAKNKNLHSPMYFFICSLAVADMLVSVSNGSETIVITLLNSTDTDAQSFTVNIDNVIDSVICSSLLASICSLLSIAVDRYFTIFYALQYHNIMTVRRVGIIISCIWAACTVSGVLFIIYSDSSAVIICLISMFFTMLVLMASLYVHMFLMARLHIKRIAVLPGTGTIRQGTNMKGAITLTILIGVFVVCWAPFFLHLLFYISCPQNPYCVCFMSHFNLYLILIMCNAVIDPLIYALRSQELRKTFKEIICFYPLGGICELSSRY

The term pA2 denotes a measure of antagonist potency on a negative log scale. High values mean a more potent antagonist, low ones a weaker antagonist. Regarding `C[C@@H]1NC(=O)[C@H](CC(N)=O)NC(=O)[C@H](Cc2c[nH]c3ccccc23)NC(=O)[C@H](CCCN=C(N)N)NC(=O)[C@@H](Cc2ccc3ccccc3c2)NC(=O)[C@H](Cc2c[nH]cn2)NC(=O)[C@@H](NC(=O)[C@@H](N)Cc2ccc(O)cc2)CC(=O)N([C@@H](Cc2ccc(O)cc2)C(N)=O)[C@@](C)(C(=O)O)NC(=O)[C@H](Cc2ccccc2)NC1=O`, the pA2 in assay [1] was determined as 8.2; in assay [2] it was 9.1.

In assay [3], `C[C@@H]1NC(=O)[C@H](CC(N)=O)NC(=O)[C@H](Cc2c[nH]c3ccccc23)NC(=O)[C@H](CCCN=C(N)N)NC(=O)[C@@H](Cc2ccccc2)NC(=O)[C@@H]2CCCN2C(=O)[C@@H](NC(=O)[C@@H](N)Cc2ccc(O)cc2)CC(=O)N([C@@H](Cc2ccc(O)cc2)C(N)=O)[C@@](C)(C(=O)O)NC(=O)[C@H](Cc2ccccc2)NC1=O` returned a pA2 of 7.2.

As for `C[C@@H]1NC(=O)[C@H](CC(N)=O)NC(=O)[C@H](Cc2c[nH]c3ccccc23)NC(=O)[C@H](CCCN=C(N)N)NC(=O)[C@@H](Cc2ccccc2)NC(=O)C2(CCc3ccccc3C2)NC(=O)[C@@H](NC(=O)[C@@H](N)Cc2ccc(O)cc2)CC(=O)N([C@@H](Cc2ccc(O)cc2)C(N)=O)[C@@](C)(C(=O)O)NC(=O)[C@H](Cc2ccccc2)NC1=O` (mixture of isomers), in assay [4], the SA turned out to be 40%. This compound also gave a pA2 in assay [5] of 6.4.

Consider `C[C@@H]1NC(=O)[C@H](CC(N)=O)NC(=O)[C@H](Cc2c[nH]c3ccccc23)NC(=O)[C@H](CCCN=C(N)N)NC(=O)[C@@H](Cc2ccc(I)cc2)NC(=O)[C@H](Cc2c[nH]cn2)NC(=O)[C@@H](NC(=O)[C@@H](N)Cc2ccc(O)cc2)CC(=O)N([C@@H](Cc2ccc(O)cc2)C(N)=O)[C@@](C)(C(=O)O)NC(=O)C(Cc2ccccc2)NC1=O` (stereo in doubt), for which the pA2 was determined as 8.8 in assay [1] and 9.4 in assay [6].

For `C[C@@H]1NC(=O)[C@H](CC(N)=O)NC(=O)[C@H](Cc2c[nH]c3ccccc23)NC(=O)[C@H](CCCN=C(N)N)NC(=O)[C@@H](Cc2ccccc2)NC(=O)[C@H](Cc2ccccc2)NC(=O)[C@@H](NC(=O)[C@@H](N)Cc2ccc(O)cc2)CC(=O)N([C@@H](Cc2ccc(O)cc2)C(N)=O)[C@@](C)(C(=O)O)NC(=O)[C@H](Cc2ccccc2)NC1=O`, the pA2 in assay [3] was determined as 7.2.

`C[C@@H]1NC(=O)[C@H](CC(N)=O)NC(=O)[C@H](Cc2ccccc2)NC(=O)[C@H](Cc2ccccc2)NC(=O)[C@H](CCCN=C(N)N)NC(=O)[C@@H](NC(=O)[C@@H](N)Cc2ccc(O)cc2)CSSC[C@@H](C(=O)N[C@@H](Cc2ccc(O)cc2)C(N)=O)NC(=O)[C@H](Cc2ccccc2)NC1=O` (H-YCRFFNAFCY-NH2; disulfide 2-9) returned a pA2 in assay [7] of 6.8.
